From the array DNA melting data of Ke et al. (doi:10.1101/2024.01.08.574731) come the findings set out here.

Data set [1] is described as follows: folding enthalpy; higher = less favourable; fluorescence melt of hairpins on a sequencing array, two-state fit. The following applies: sodium 0.088 M. An outline of the steps: (§1)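 Bootstrapped two-state fits yielded melting temperature and folding enthalpy for library hairpins. Cy3 fluorescence, with annealed Cy3 and quencher oligos, was imaged on a sequenced MiSeq flow cell in 50 mM Na-HEPES pH 8.0, 25 mM NaCl in 2.5 °C steps up to 60 °C, and normalised to pre-quench Cy3 and to control constructs. Four replicates were combined by inverse variance, and fitted temperatures were raised by 9.35 °C to match UV melts.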

Data set [2] can be described thus: melting temperature; fluorescence melt of hairpins on a sequencing array, two-state fit, raised by 9.35 °C to match UV melts. To be noted: sodium 0.088 M. In outline: as §1

GCAAGGCGAAAGCGTCGC ((.(.((....)).).)): the folding enthalpy in data set [1] is -15.4 kcal/mol. In addition, in data set [2], the Tm turned out to be 40.7 °C.
On the same counts, the results for GCGAGTTCGAAAGAACGC (((..(((....)))))) are -11.8 kcal/mol and 49.5 °C.
Take GTCCTGAAAAGGAC (((((....))))): the folding enthalpy in data set [1] was -31 kcal/mol. For the same sequence, in data set [2], the Tm amounted to 55.9 °C.
In the same order, the values of GGCTATGAAAATAGCC ((((((....)))))) are -45.7 kcal/mol and 59.1 °C.
GATCGCTGCCGCGATC ((((((....)))))): the folding enthalpy in data set [1] was -32.8 kcal/mol. The Tm in data set [2] came out at 67.3 °C.
Turning to GGAGACTCGAAAGAGTCC (((..(((....)))))), the folding enthalpy in data set [1] is -10 kcal/mol. Besides, the Tm in data set [2] came out at 45.4 °C.
In the same order, the values of GGGGCACCGAAAGGTCCC (((..(((....)))))) are -25.9 kcal/mol and 53.1 °C.
Take GCGTCCGAAAGGAAACGC ((((((....)))..))): in data set [1], the folding enthalpy is -34.1 kcal/mol. Further, the Tm in data set [2] was 54.4 °C.
Regarding GCCTCCGAAAGGAGAGGC ((((((....)))..))), the folding enthalpy in data set [1] was -20.4 kcal/mol. In data set [2], the Tm was found to be 54.8 °C.
On the same counts, the results for GCTAGGCGAAAGCCCAGC (((.(((....))).))) are -23.7 kcal/mol and 50.7 °C.
On the same counts, the results for GATCATAGTTATGATC ((((((....)))))) are -40 kcal/mol and 48.2 °C.
As to GATCCGGGCTCGGATC ((((((....)))))), the folding enthalpy in data set [1] was -44.6 kcal/mol. Besides, in data set [2], the Tm worked out at 59.3 °C.
On the same counts, the results for GTACACGAAAGTGGCTAC ((((((....)))..))) are -13.9 kcal/mol and 35.7 °C.
In the same order, the values of GATCCGAGGCGGATC ((((((...)))))) are -43.4 kcal/mol and 56.8 °C.
On the same counts, the results for GCTACGGGAAACTGTAGC (((((.(....).))))) are -48.3 kcal/mol and 52.1 °C.
Turning to ATACCGAAAGGTAT (((((....))))), in data set [1], the folding enthalpy is -20.2 kcal/mol. Further, the Tm in data set [2] stood at 52.2 °C.
On the same counts, the results for GGCGGCTCGAAAGAGGCC (((..(((....)))))) are -11.4 kcal/mol and 51.6 °C.
As to GGCGCCGAAAGGCTCGCC ((((((....)))..))), in data set [1], the folding enthalpy was -19.1 kcal/mol. In addition, the Tm in data set [2] worked out at 54.5 °C.
As for GCGGCGCGAAAGCACTGC ((.(.((....)).).)), in data set [1], the folding enthalpy was -29 kcal/mol. Also, the Tm in data set [2] worked out at 54.6 °C.
In the same order, the values of GCGAGCGAAAGCTATCGC ((((((....)))..))) are -23.3 kcal/mol and 54.6 °C.
Regarding GACACCCGAAAGGGCGTC (((.(((....))).))), in data set [1], the folding enthalpy was -36.7 kcal/mol. The Tm in data set [2] was 58.9 °C.
In the same order, the values of GGTCCGGGAAACTGGACC (((((.(....).))))) are -45.3 kcal/mol and 58.8 °C.
Turning to GATTGGCGAAAGCCTATC (((.(((....))).))), the folding enthalpy in data set [1] was -19.8 kcal/mol. The Tm in data set [2] was 48.8 °C.
Regarding GATAAACGAAAGTTATC (((.(((....)))))), the folding enthalpy in data set [1] was -15.1 kcal/mol. The Tm in data set [2] turned out to be 33.9 °C.
Regarding GCAGGGCGAAAGCCTGGC ((..(((....)))..)), the folding enthalpy in data set [1] is -20.2 kcal/mol. The Tm in data set [2] was 59.8 °C.
On the same counts, the results for GTCAAAGGAAACTTTGGC (.(((((....))))).) are -29.9 kcal/mol and 44.5 °C.
On to GCGTCCGAAAGGACCGC ((((((....))).))), for which, in data set [1], the folding enthalpy is -19.6 kcal/mol. Further, in data set [2], the Tm was 66.7 °C.
On the same counts, the results for GAAGCCGAAAGGCTTTTC ((((((....)))..))) are -12 kcal/mol and 54.7 °C.
Take GACATCGGAAACGACGTC (((.(((....))).))): the folding enthalpy in data set [1] was -28 kcal/mol. Also, the Tm in data set [2] was 43.3 °C.
In the same order, the values of GATCACTAAAGTGATC ((((((....)))))) are -38.6 kcal/mol and 54.5 °C.
For GAACAGCGAAAGCTTTC (((.(((....)))))), the folding enthalpy in data set [1] was -12.4 kcal/mol. Besides, the Tm in data set [2] was determined as 33.6 °C.
With GGACTGGGAAACCAGTCC (((((((....))))))), the folding enthalpy in data set [1] was -35.3 kcal/mol. In addition, the Tm in data set [2] worked out at 68.5 °C.
CGACTCGGAAACGATTCG (((.(((....))).))): the folding enthalpy in data set [1] was -41 kcal/mol. The Tm in data set [2] came out at 42.5 °C.
Take GATCTAGTATAGATC ((((((...)))))): the folding enthalpy in data set [1] was -41.5 kcal/mol. Further, the Tm in data set [2] turned out to be 49.5 °C.
Regarding GTATGGCCGAAAGGCTAC (((..(((....)))))), in data set [1], the folding enthalpy is -7.75 kcal/mol. The Tm in data set [2] turned out to be 30 °C.
Turning to GAGTGACCGAAAGGTCTC (((..(((....)))))), the folding enthalpy in data set [1] was -9.86 kcal/mol. The Tm in data set [2] was 35 °C.
With GATTTACGAAAGTATATC (((.(((....))).))), in data set [1], the folding enthalpy is -24.2 kcal/mol. Moreover, the Tm in data set [2] is 35.6 °C.
Turning to GCATCGCGAAAGCGTTGC (((.(((....))).))), the folding enthalpy in data set [1] is -44.2 kcal/mol. The Tm in data set [2] is 58.5 °C.
As to GTACTAGGAAACCAGTAC (((((.(....).))))), the folding enthalpy in data set [1] was -26.9 kcal/mol. Further, the Tm in data set [2] was determined as 36 °C.
As to GCTATCGAAAGATAAAGC ((((((....)))..))), in data set [1], the folding enthalpy was -23.9 kcal/mol. Also, the Tm in data set [2] is 33.6 °C.
As for GTAAAGGGAAACCCTTAC ((((.((....)).)))), the folding enthalpy in data set [1] was -22.2 kcal/mol. Besides, the Tm in data set [2] turned out to be 32.8 °C.
On the same counts, the results for GCCACGCGAAAGCTTGGC ((((.((....)).)))) are -35.5 kcal/mol and 66 °C.
On the same counts, the results for GATCGGCTCGCCGATC ((((((....)))))) are -35.9 kcal/mol and 69.3 °C.
In the same order, the values of GAGTCTGAAAAGACTC ((((((....)))))) are -38 kcal/mol and 59 °C.
On to GTTGTGGAAACACAAC ((((((....)))))), for which the folding enthalpy in data set [1] is -38.3 kcal/mol. Also, in data set [2], the Tm was 58.3 °C.
Take GGTGCCGGAAACAGCACC (((((.(....).))))): the folding enthalpy in data set [1] was -46.2 kcal/mol. For the same sequence, in data set [2], the Tm was determined as 53.5 °C.
On the same counts, the results for GCAGTGCGAAAGCCGTGC (((..((....))..))) are -21.1 kcal/mol and 46.4 °C.
On the same counts, the results for GATCGCCCGAAAGGGATC (((..(((....)))))) are -14.6 kcal/mol and 34.5 °C.
In the same order, the values of GATCACGTCGTGATC ((((((...)))))) are -40.5 kcal/mol and 61.1 °C.
With GCGTCGCGAAAGCCCCGC (((..((....))..))), in data set [1], the folding enthalpy was -19.7 kcal/mol. Moreover, the Tm in data set [2] amounted to 43.6 °C.
In the same order, the values of GGTGGGGGAAACCCTGCC ((..(((....)))..)) are -27.9 kcal/mol and 47.8 °C.
In the same order, the values of GGGTGGGGAAACCCGCCC (((.(((....))).))) are -33.6 kcal/mol and 67.3 °C.
With GGGATCGAAAGATACCCC ((((((....)))..))), in data set [1], the folding enthalpy is -18.1 kcal/mol. The Tm in data set [2] was 51.6 °C.
On the same counts, the results for GGGCCTGGAAACAGACCC (((.(((....))).))) are -38.6 kcal/mol and 50.9 °C.
Take GATCAGAAGCCTGATC ((((((....)))))): the folding enthalpy in data set [1] was -31.7 kcal/mol. Besides, the Tm in data set [2] worked out at 47.1 °C.
As for GTAAGCCGAAAGGCTAC (((.(((....)))))), in data set [1], the folding enthalpy was -11.5 kcal/mol. Besides, the Tm in data set [2] is 47.3 °C.
On the same counts, the results for GCATCTCCGAAAGGATGC (((..(((....)))))) are -28.6 kcal/mol and 46.1 °C.
On the same counts, the results for GACGCGGGAAACCGCGCC (.(((((....))))).) are -11.8 kcal/mol and 55 °C.
On the same counts, the results for GATCCACCTATGGATC ((((((....)))))) are -41.4 kcal/mol and 50.1 °C.
On to GATCATGTATATGATC ((((((....)))))), for which, in data set [1], the folding enthalpy is -41.7 kcal/mol. Moreover, the Tm in data set [2] stood at 55.3 °C.
Take GATCACTACGTGATC ((((((...)))))): in data set [1], the folding enthalpy is -39.7 kcal/mol. Besides, the Tm in data set [2] came to 61.7 °C.
On the same counts, the results for GTGGTCGAAAGACGGCAC ((((((....)))..))) are -16.8 kcal/mol and 38.5 °C.
On the same counts, the results for GTAATCCGAAAGGAGTAC (((.(((....))).))) are -28.5 kcal/mol and 49.9 °C.
On the same counts, the results for GCGTAAGCACGC ((((....)))) are -9.59 kcal/mol and 59.6 °C.
Turning to GTTCCTGGAAACAGGAGC (.(((((....))))).), the folding enthalpy in data set [1] is -23.4 kcal/mol. The Tm in data set [2] worked out at 48.3 °C.
Regarding GCGACCGAAAGGTAACGC ((((((....)))..))), in data set [1], the folding enthalpy is -29.6 kcal/mol. The Tm in data set [2] came to 51.9 °C.
On the same counts, the results for GAATCGGAAACGATTC ((((((....)))))) are -36.1 kcal/mol and 55.7 °C.
On the same counts, the results for GTCACCGAAAGGTTGGAC ((((((....)))..))) are -14.8 kcal/mol and 31.1 °C.
On the same counts, the results for GAGGGAACGAAAGTTCTC (((..(((....)))))) are -13.7 kcal/mol and 37.7 °C.
For GCGTCCCGAAAGGGCCGC (((.(((....))).))), in data set [1], the folding enthalpy is -23.7 kcal/mol. The Tm in data set [2] amounted to 64.8 °C.
On the same counts, the results for GATCTGAGCCCAGATC ((((((....)))))) are -29.7 kcal/mol and 47.3 °C.
In the same order, the values of GCCGTCGAAAGACCCGGC ((((((....)))..))) are -18.3 kcal/mol and 47.9 °C.
In the same order, the values of CGTTACCGGAAACGGACG (((..(((....)))))) are -17 kcal/mol and 36.9 °C.
Take GATCGTTGAAACGATC ((((((....)))))): the folding enthalpy in data set [1] was -39.2 kcal/mol. The Tm in data set [2] came to 54.8 °C.
